Reference: the RNAGym collection of RNA variant scans (doi:10.1002/anie.201605470)

B1: Osa-1-4 twister ribozyme (parent)
chain: CCGCCUAACACUGCCAAUGCCGGUCCCAAGCCCGGAUAAAAGUGGAGGGGGCGG

Variants of: B1
Test: self-cleavage, relative activity (ratio to wild type); higher = more cleavage; co-transcriptional
How it was run: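 Relative activity is the fraction cleaved divided by that of the wild-type ribozyme. The library came from a DNA template for a 54-nucleotide Oryza sativa twister ribozyme, doped at the 48 positions downstream of the cleavage site with 97 % wild-type base and 1 % of each other base. After 2 h of in vitro transcription at 37 °C with co-transcriptional self-cleavage, the RNA was reverse-transcribed with a template-switching oligonucleotide, amplified by PCR and deep-sequenced, and reads with or without upstream sequence gave the cleavage status.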

Row | Variant | self-cleavage
1 | C14U C32A | 0.04
2 | C14U C32G | 0.04
3 | C14U C32U | 0.06
4 | C15A C52U | 0.57
5 | C15A C52G | 0.32
6 | C15A C52A | 0.23
7 | C15A U24C | 0.08
8 | C15A U24G | 0.02
9 | C15A U24A | 0.05
10 | C15G G22A | 0.16
11 | C15G G22C | 0.06
12 | C15G G22U | 0.09
13 | C14U G22U | 0.11
14 | C14U G22C | 0.04
15 | C14U G22A | 0.21
16 | C15G G49A | 0.07
17 | C15G G49U | 0.06
18 | C15G G49C | 0.05
19 | C15G G35U | 0.3
20 | C15G G35A | 0.38
21 | C15G G35C | 0.14
22 | C15U C21A | 0.09
23 | C15U C21U | 0.46
24 | C15U C21G | 0.04

Row | Variant | self-cleavage
25 | C15G U37A | 0.45
26 | C15G U37G | 0.72
27 | C15G U37C | 0.47
28 | C14U G44A | 0.59
29 | C14U G44C | 0.33
30 | C14U G44U | 0.14
31 | C15A G30U | 0.03
32 | C15A G30A | 0.02
33 | C15A G30C | 0.04
34 | C15G C20G | 0.08
35 | C15G C20A | 0.54
36 | C15G C20U | 0.69
37 | C15U C31U | 0.06
38 | C15U C31G | 0.06
39 | C15U C31A | 0.03
40 | C15A C25A | 0.07
41 | C15A C25G | 0.04
42 | C15A C25U | 0.08
43 | C15G C9U | 0.11
44 | C15G C9G | 0.66
45 | C15G C9A | 0.06
46 | C14U G30C | 0.03
47 | C14U G30A | 0.79
48 | C14U G30U | 0.03

Row | Variant | self-cleavage
49 | C15A G54C | 0.11
50 | C15A G54A | 0.19
51 | C15A G54U | 0.43
52 | C14U U24A | 0.04
53 | C14U U24C | 0.05
54 | C14U U24G | 0.02
55 | C15U C32A | 0.03
56 | C15U C32U | 0.06
57 | C15U C32G | 0.08
58 | C15A G35U | 0.35
59 | C15A G35A | 0.48
60 | C15A G35C | 0.09
61 | C14U C33A | 0.04
62 | C14U C33U | 0.08
63 | C14U C33G | 0.03
64 | C14U C27G | 0.06
65 | C14U C27A | 0.05
66 | C14U C27U | 0.06
67 | C15A U18A | 0.51
68 | C15A U18C | 0.58
69 | C15A U18G | 0.49
70 | C15A U37G | 0.78
71 | C15A U37C | 0.59
72 | C15A U37A | 0.51

Row | Variant | self-cleavage
73 | C15A G42C | 0.08
74 | C15A G42U | 0.05
75 | C15A G42A | 0.12
76 | C15G C26U | 0.11
77 | C15G C26G | 0.11
78 | C15G C26A | 0.04
79 | C15G G45A | 0.07
80 | C15G G45U | 0.04
81 | C15G G45C | 0.04
82 | C15G G47U | 0.09
83 | C15G G47C | 0.06
84 | C15G G47A | 0.08
85 | C15U G22U | 0.11
86 | C15U G22A | 0.17
87 | C15U G22C | 0.03
88 | C15G G19A | 0.95
89 | C15G G19U | 0.7
90 | C15G G19C | 0.74
91 | C15A G48A | 0.05
92 | C15A G48C | 0.04
93 | C15A G48U | 0.04
94 | C14U G54A | 0.17
95 | C14U G54U | 0.47
96 | C14U G54C | 0.12

Row | Variant | self-cleavage
97 | C14U C20U | 0.48
98 | C14U C20G | 0.05
99 | C14U C20A | 0.51
100 | C15G G50C | 0.14
101 | C15G G50A | 0.3
102 | C15G G50U | 0.26
103 | C15U G30A | 0.02
104 | C15U G30C | 0.02
105 | C14U C31U | 0.06
106 | C14U C31A | 0.03
107 | C14U C31G | 0.06
108 | C14U G48U | 0.05
109 | C14U G48C | 0.05
110 | C14U G48A | 0.05
111 | C15G G42C | 0.08
112 | C15G G42U | 0.05
113 | C15G G42A | 0.12
114 | C15G U43C | 0.11
115 | C15G U43A | 0.17
116 | C15G U43G | 0.1
117 | C15G G34C | 0.18
118 | C15G G34A | 0.27
119 | C15G G34U | 0.13
120 | C15G G13C | 0.02

Row | Variant | self-cleavage
121 | C15G G13U | 0.02
122 | C15G G13A | 0.05
123 | C14U G34C | 0.08
124 | C14U G34A | 0.15
125 | C14U G34U | 0.11
126 | C15U G23C | 0.03
127 | C15U G23A | 0.06
128 | C15U G23U | 0.03
129 | C15U C33A | 0.05
130 | C15U C33U | 0.06
131 | C15U C33G | 0.03
132 | C14U C52U | 0.52
133 | C14U C52G | 0.28
134 | C14U C52A | 0.21
135 | C15A C9U | 0.19
136 | C15A C9G | 0.14
137 | C15A C9A | 0.14
138 | C15A G51C | 0.04
139 | C15A G51A | 0.1
140 | C15A G51U | 0.07
141 | C14U G45U | 0.06
142 | C14U G45A | 0.04
143 | C14U G45C | 0.04
144 | C14U U43A | 0.12

Row | Variant | self-cleavage
145 | C14U U43G | 0.09
146 | C14U U43C | 0.09
147 | C15G G48A | 0.05
148 | C15G G48C | 0.05
149 | C15G G48U | 0.04
150 | C15A C31G | 0.05
151 | C15A C31U | 0.09
152 | C15A C31A | 0.03
153 | C15U C52A | 0.26
154 | C15U C52G | 0.41
155 | C15U C52U | 0.48
156 | C15A G19A | 0.92
157 | C15A G19C | 0.38
158 | C15A G19U | 0.82
159 | C15G G54A | 0.19
160 | C15G G54C | 0.16
161 | C15G G54U | 0.35
162 | C15G C52G | 0.31
163 | C15G C52A | 0.21
164 | C15G C52U | 0.48
165 | C15A G44A | 0.11
166 | C15A G44C | 0.33
167 | C15A G44U | 0.19
